Results from ChEMBL document CHEMBL4334439, “Discovery, Optimization, and Target Identification of Novel Potent Broad-Spectrum Antiviral Inhibitors” (J Med Chem, 2019).
Calls of active or inactive are those of the source. The calls are words filed in the database; no cut-off is given here.

Columns and labels:
Hepatitis C virus [1] = test: Antiviral activity against EGFP-fused HCV JFH-1 harboring K78E/E2-G451R/NS3-M260K/NS5A-T462I mutant infected in human Huh7.5.1 cells assessed as reduction in viral RNA level after 2 days by qRT-PCR analysis; format: functional, organism-based
In short: (§1)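 Huh7.5.1 cells at 1×10^4/well, grown overnight at 37 °C. HCVcc was mixed with serially diluted compound (top 30 or 6 μM), given alone or with the named drug, and added to the cells. Viral RNA was read by qRT-PCR after 2 days. EC50 is the concentration giving 50% RNA reduction.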

[2] = Cytotoxicity against African green monkey Vero cells infected with CHIKV assessed as decrease in cell viability after 48 hrs by WST1 assay; format: cell-based; details: chlorocebus sabaeus
In short: (§2)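 Cells at 1×10^4/well, cultured overnight at 37 °C, were incubated 48 h with serially diluted compound. Viability was read by WST-1 absorbance (OD450/OD630).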

[3] = Cytotoxicity against African green monkey Vero cells infected with SFTSV measured after 48 hrs by WST1 assay; format: cell-based; details: chlorocebus sabaeus; in short: as §2
[4] = biological target: Inosine-5'-monophosphate dehydrogenase 2 (Homo sapiens) (UniProt P12268); test: Binding affinity to IMPDH2 (unknown origin)
[5] = Selectivity index, ratio of CC50 for African green monkey Vero cells to EC50 for RSV infected in African green monkey Vero cells; format: toxicity; details: read-out: Ratio CC50/EC50
[6] = Inhibition of C-terminal 6-His tagged recombinant human DHODH N-terminal domain delta29 mutant expressed in Escherichia coli BL21(DE3) using dihydroorotate as substrate measured every 30 secs for 6 mins by DCIP dye based assay
In short: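 Enzyme purified by HisTrap then size exclusion. Reaction started with 500 μM dihydroorotate. DCIP decrease read at 600 nm. Inhibition = (1 − Vi/V0) × 100. IC50 from 8–9 concentrations in triplicate by sigmoidal fit.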

Homo sapiens = species: Homo sapiens; test: Binding affinity to C-terminal 6-His tagged recombinant human DHODH N-terminal domain delta29 mutant expressed in Escherichia coli BL21(DE3) assessed as reduction in pronase-mediated protein degradation incubated for 1 hr followed by pronase addition and measured after 15 mins by SDS-PAGE based Western blot analysis
In short: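 DARTS used Δ29 human DHODH with a C-terminal His6 tag, expressed in E. coli BL21(DE3) and purified on HisTrap then Superdex200. Protein at 20 μg/ml in TNC buffer (50 mM Tris pH 8.0, 50 mM NaCl, 10 mM CaCl2) was incubated 1 h at RT with compound or DMSO. Pronase followed, 15 min at 37 °C; protease-inhibitor quench; anti-DHODH western blot.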

Hepatitis C virus [7] = test: Antiviral activity against EGFP-fused HCV JFH-1 harboring K78E/E2-G451R/NS3-M260K/NS5A-T462I mutation infected in human Huh7.5.1 cells assessed as reduction in viral RNA level after 2 days in presence of IFNalpha by qRT-PCR analysis; format: functional, organism-based; details: Hepacivirus hominis; in short: as §1
Influenza A virus = test: Antiviral activity against Gaussia tagged Influenza A virus (A/Puerto Rico/8/34(H1N1)) infected in MDCK cells assessed as inhibition of H1N1 replication measured at 24 hrs post infection by luciferase reporter gene assay; format: functional, organism-based; details: A/Puerto Rico/8/1934(H1N1)
In short: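 MDCK cells at 1×10^5/well, cultured overnight, were infected with A/PR/8/34(H1N1)-Gaussia luciferase at MOI 0.1. Compound (0.05–20 µM) was added immediately. Luminescence or qRT-PCR was read at 24 hpi; EC50 is 50% reduction.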

[8] = system: Middle East respiratory syndrome-related coronavirus; test: Antiviral activity against MERS-CoV infected in human Caco2 cells assessed as inhibition of viral replication measured at 18 hrs post-infection by plaque formation assay; format: functional, organism-based; details: Caco-2, 18 h
[9] = Cytotoxicity against human RD cells infected with EV71 assessed as decrease in cell viability after 48 hrs by WST1 assay; format: cell-based
In short: (§3)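 Cells seeded at 1 × 10^4 per well and cultured overnight at 37 °C, then incubated 48 h with serially diluted compounds. Viability read with WST-1 reagent as absorbance at OD450/OD630.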

Hepatitis C virus [10] = test: Antiviral activity against EGFP-fused HCV JFH-1 harboring K78E/E2-G451R/NS3-M260K/NS5A-T462I mutation infected in human Huh7.5.1 cells assessed as combination index after 2 days in presence of ribavirin by qRT-PCR analysis; format: functional, Hepacivirus hominis
In short: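 In HCVcc-infected Huh7.5.1 cells (1×10^4/well, overnight, 37 °C), compound was given at various concentrations alone or with the named approved antiviral. After 2 days HCV RNA was quantified by qRT-PCR to derive the combination index.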

[11] = Cytotoxicity against human Huh7.5.1 cells infected with ZIKV assessed as decrease in cell viability after 48 hrs by WST1 assay; format: cell-based; in short: as §3
[12] = Selectivity index, ratio of CC50 for human Caco2 cells to EC50 for MERS-CoV infected in human Caco2 cells; format: toxicity, cell-based; details: read-out: Ratio CC50/EC50
Hepatitis C virus [13] = test: Antiviral activity against HCV infected in human Huh7.5.1 cells assessed as decrease in viral infection; format: functional, organism-based, Hepacivirus hominis; details: Huh-7.5.1
[14] = Selectivity index, ratio of CC50 for African green monkey Vero cells to EC50 for SFTSV infected in African green monkey Vero cells; format: toxicity; details: read-out: Ratio CC50/EC50
In short: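 Vero cells infected with SFTSV at MOI 0.01; virus titre measured 4 days after infection. The cytotoxicity arm used 1×10^4 cells/well with 48 h of serially diluted compound, then a WST-1 absorbance read (OD450/OD630) for CC50. SI is CC50/EC50.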

[15] = biological target: Heat shock protein HSP90 (Homo sapiens) (UniProt P07900+P08238); test: Binding affinity to HSP90 (unknown origin); format: protein assay
Enterovirus A71 = test: Antiviral activity against EV71 infected in human RD cells measured at 24 hrs post-infection by luciferase reporter gene assay; format: functional, organism-based; details: Enterovirus A
In short: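 RD cells at 1×10^4/well, cultured overnight, were infected with EV71(FY)-Luc at MOI 1 and treated with compound immediately afterwards. Luminescence read-out; EC50 is 50% signal reduction.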

[16] = system: Severe fever with thrombocytopenia syndrome virus; test: Antiviral activity against SFTSV infected in African green monkey Vero cells assessed as reduction in viral titre measured at 4 days post infection; format: functional; details: 96 h
Hepatitis C virus [17] = test: Ratio of EC50 for antiviral activity against HCV infected in human Huh7.5.1 cells assessed as decrease in viral infection in presence of uridine to EC50 for antiviral activity against HCV infected in human Huh7.5.1 cells assessed as decrease in viral infection in absence of uridine; format: functional, Hepacivirus hominis
In short: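 HCV antiviral EC50 in Huh7.5.1 cells was measured with 0.5 mM uridine supplemented, and compared with the EC50 obtained without uridine.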

[18] = Cytotoxicity against human Huh7.5.1 cells assessed as decrease in cell viability after 48 hrs by WST1 assay; format: cell-based; in short: as §3
[19] = system: Human immunodeficiency virus; test: Antiviral activity against HIV pseudotyped virions infected in human HEK293T cells cotransfected with envelope deficient pNL4-3.luc.R-E- plasmid and VSVG plasmid assessed as inhibition of HIV replication preincubated for 15 mins followed by viral infection and measured at 48 hrs post-infection by luciferase based luminescence method; format: functional, organism-based; details: Human immunodeficiency virus 1, HEK-293T
In short: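 VSV-G-pseudotyped HIV (pNL4-3.luc.R-E-) was made in HEK293T by calcium phosphate transfection, collected at 48 h and diluted to 0.2 ng p24/ml. HEK293T cells in 24-well plates got compound 15 min before 0.5 mL pseudovirus. Cells were lysed 48 h post-infection for luciferase.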

Chain of Inosine-5'-monophosphate dehydrogenase 2 (Homo sapiens) (P12268 2-514 limits assumed): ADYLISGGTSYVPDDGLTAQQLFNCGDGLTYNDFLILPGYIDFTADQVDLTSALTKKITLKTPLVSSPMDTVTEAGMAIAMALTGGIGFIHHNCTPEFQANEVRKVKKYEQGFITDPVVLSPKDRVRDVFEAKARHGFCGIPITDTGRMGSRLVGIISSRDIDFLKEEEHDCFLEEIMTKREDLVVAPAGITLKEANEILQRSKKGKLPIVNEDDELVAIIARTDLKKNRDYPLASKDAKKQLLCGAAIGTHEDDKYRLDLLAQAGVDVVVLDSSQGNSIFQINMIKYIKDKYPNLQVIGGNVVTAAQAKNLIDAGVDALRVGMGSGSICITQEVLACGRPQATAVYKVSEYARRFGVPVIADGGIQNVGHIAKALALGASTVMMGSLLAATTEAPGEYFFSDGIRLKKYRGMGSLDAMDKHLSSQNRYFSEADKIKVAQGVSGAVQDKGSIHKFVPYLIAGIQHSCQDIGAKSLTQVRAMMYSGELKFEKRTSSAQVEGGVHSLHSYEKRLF

CCN(CC)c1ccc(Oc2ccc(-c3[nH]c4cccc(F)c4c(=O)c3C)cc2F)cc1
Activity (Hepatitis C virus [1]; Hepacivirus hominis): Dose-dependent effect
EC50 (Hepatitis C virus [1]; JFH-1, Huh-7.5.1, 48 h): 5 to 7 nM
CC50 at 48 h [2]: > 2500 nM
CC50 at 48 h [3]: > 2500 nM
Activity [4]: inactive
selectivity ratio [5]: > 41
IC50 [6]: 60 nM
Activity (Homo sapiens): Dose-dependent effect
Activity (Hepatitis C virus [7]): Dose-dependent effect
EC50 (Influenza A virus): 240 nM
EC50 [8]: 333 nM
CC50 at 48 h [9]: > 2500 nM
CI (Hepatitis C virus [10]): >50
CC50 at 48 h [11]: > 2500 nM
selectivity ratio [12]: > 7.5
EC50 (Hepatitis C virus [13]): 15 nM
selectivity ratio [14]: > 8
Activity [15]: inactive
EC50 (Enterovirus A71): 4 nM
EC50 [16]: 300 nM
Ratio EC50 (Hepatitis C virus [17]): 200
CC50 at 48 h [18]: > 2500 nM
EC50 [19]: 13 nM
